In ChEMBL document CHEMBL1131430, “Discovery and structure-activity relationship of the first non-peptide competitive human glucagon receptor antagonists” (J Med Chem, 1998) one finds IC50 data, which are given here for 33 compounds.

Structures are written as SMILES. Some results are limits rather than exact numbers.

T1 sequence (P47871 whole entry): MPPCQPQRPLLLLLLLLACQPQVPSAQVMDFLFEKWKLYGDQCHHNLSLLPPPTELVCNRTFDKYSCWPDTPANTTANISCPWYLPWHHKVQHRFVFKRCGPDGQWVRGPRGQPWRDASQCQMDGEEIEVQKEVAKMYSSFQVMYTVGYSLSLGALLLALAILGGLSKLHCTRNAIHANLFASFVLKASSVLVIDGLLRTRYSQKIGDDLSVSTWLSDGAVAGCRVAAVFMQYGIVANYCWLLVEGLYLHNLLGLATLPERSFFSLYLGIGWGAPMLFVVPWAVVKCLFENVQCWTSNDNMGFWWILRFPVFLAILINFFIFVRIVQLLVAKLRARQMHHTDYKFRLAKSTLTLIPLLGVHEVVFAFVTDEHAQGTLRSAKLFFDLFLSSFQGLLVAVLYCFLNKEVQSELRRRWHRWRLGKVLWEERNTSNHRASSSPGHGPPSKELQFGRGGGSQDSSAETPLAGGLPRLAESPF

The first test concerns the target T1, Glucagon receptor (Homo sapiens, UniProt P47871). As to the kind of experiment: Binding affinity towards cloned human glucagon receptor in BHK cells. It counts as cell-based. A digest of the protocol:
(§1)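 Competition binding on plasma membranes (0.5 μg protein/well) from BHK cells stably expressing recombinant human glucagon receptor, selected with 0.5 mg/mL G-418. Nonspecific binding with 10⁻⁶ M glucagon. Filtration, gamma counting; IC50 mean ± SD, n = 2.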
Regarding `O=C(O)c1ccc(C(=O)CSc2nc3ccccc3[nH]2)cc1`, the IC50 was greater than 500 µM.

Regarding `CO/N=C(/CSc1nc2ccccc2[nH]1)c1ccc(O)c(Cl)c1`, the IC50 was greater than 500 µM. Still for that read-out and setting: for `CCCC(Sc1nc2ccccc2[nH]1)C(=O)c1ccc(O)c(O)c1` (stereo not drawn) the value was greater than 500 µM.

`O=C(CCCSc1nc2ccccc2[nH]1)c1ccc(O)c(O)c1`: the IC50 is greater than 500 µM. Same read-out and setting: for `COc1cc(C(=O)CSc2nc3ccccc3[nH]2)ccc1O` the value was 41 µM; for `O=C(CSc1nc2cc(Cl)c(Cl)cc2[nH]1)c1ccc(O)c(O)c1`, 20 µM; for `O=C(CSc1nc2ccccc2[nH]1)c1cccc(O)c1`, 380 µM. Still for that read-out and setting: for `COc1ccc(C(=O)CSc2nc3ccccc3[nH]2)cc1OC` the value was greater than 500 µM; for `O=C(CSc1nc2ccc([N+](=O)[O-])cc2[nH]1)c1ccc(O)c(O)c1`, 55 µM.

The compound `O=C(CSc1nc2ccccc2[nH]1)c1ccccc1` had an IC50 greater than 500 µM. The compound `O=C(CSc1ccc2ccccc2n1)c1ccc(O)c(O)c1` returned an IC50 of 160 µM. `Cn1c(SCC(=O)c2ccc(O)c(O)c2)nc2ccccc21` had an IC50 greater than 500 µM. On the same count and under the same terms, then `O=C(CSc1nc2ccccc2[nH]1)c1ccc(O)c(C(=O)O)c1`, with 200 µM. In the case of `O=C(CSc1nc2ccccc2o1)c1ccc(O)c(O)c1`, the IC50 stood at 250 µM.

With `O=C(O)c1cccc(C(=O)CSc2nc3ccccc3[nH]2)c1`, the IC50 is greater than 500 µM. Take `O=C(CSc1nc2ccccc2s1)c1ccc(O)c(O)c1`: the IC50 was 73 µM. That is a double-digit micromolar value. `Oc1ccc(/C(CSc2nc3ccccc3[nH]2)=N\OCc2ccccc2)cc1Cl`: the IC50 was greater than 500 µM. Still for that read-out and setting: for `O=C(CSc1nc2ccccc2[nH]1)c1ccc(O)cc1` the value was greater than 60 µM; for `O=C(O)c1cccc(COc2ccc3[nH]c(SCC(=O)c4ccc(O)c(O)c4)nc3c2)c1`, 95 µM; for `O=C(CSc1nc2ccccc2[nH]1)c1ccc(O)c(Cl)c1`, 12 µM. In the case of `O=C(CSc1nc2ccccc2[nH]1)c1cc(O)cc(O)c1`, the IC50 is greater than 500 µM. Same read-out and setting: for `COC(=O)c1cccc(COc2ccc3[nH]c(SCC(=O)c4ccc(O)c(O)c4)nc3c2)c1` the value was 16 µM; for `O=C(CSc1nc2ccccc2[nH]1)c1ccc(Cl)c(Cl)c1`, greater than 500 µM; for `Oc1ccc(C(O)CSc2nc3ccccc3[nH]2)cc1Cl` (stereo not drawn), greater than 500 µM. For `COC(=O)c1cccc(COc2ccc3[nH]c(SCC(=O)c4ccc(O)c(Cl)c4)nc3c2)c1`, the IC50 amounted to 9.2 µM. Compound `O=C(CSc1ncc[nH]1)c1ccc(O)c(O)c1` came in with an IC50 greater than 500 µM. On the same count and under the same terms, then `O/N=C(/CSc1nc2ccccc2[nH]1)c1ccc(O)c(Cl)c1`, with greater than 500 µM; and `O=C(CSc1nnc(-c2ccccc2)[nH]1)c1ccc(O)c(O)c1`, with 55 µM; and `CC(C)(C)c1ccc2nc(SCC(=O)c3ccc(O)c(O)c3)[nH]c2c1`, with 5.4 µM.

With `COc1ccc2[nH]c(SCC(=O)c3ccc(O)c(O)c3)nc2c1`, the half-inhibitory concentration (IC50) turned out to be 42 µM. In the case of `O=C(CSc1nc(-c2ccccc2)c(-c2ccccc2)[nH]1)c1ccc(O)c(O)c1`, the IC50 was 180 µM. Compared with the last compound, the IC50 is about 4.3-fold higher. The same measure, in the same setting: for `O=C(CSc1nc2cc(OCc3ccccc3)ccc2[nH]1)c1ccc(O)c(O)c1` the value was 18 µM.

The target of a further test is T1, Glucagon receptor. As to the kind of experiment: Compound was evaluated for its binding affinity towards cloned human Glucagon receptor in BHK cells. The format is cell-based. The method, boiled down:
as §1
For `O=C(CSc1nc2ccccc2[nH]1)c1ccc(O)c(O)c1`, the IC50 was 20 µM. This lies in the double-digit micromolar range.
